Source: publication PMC11696060 (Nature Communications, 2025)

How the values were obtained:
[1] = tested on: wild-type Arabidopsis seeds; type: in vivo, Arabidopsis thaliana; settings: after high temperature, 1 µM KAR2
Method in brief: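 Sterilized, stratified Columbia seeds (~30 per well) sown on 0.2% phytoagar containing 1 µM KAR₂ and a concentration series of test compound. Incubated at 30 °C under continuous white light (20 μmol m⁻² s⁻¹) 48 h, then 22 °C for 48 h. Germination % = germinated/total seeds per well; 6 biological replicates, means ± SE; one-way ANOVA with Tukey's HSD.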

[2] = tested on: wild-type Arabidopsis seedlings; experiment: Hypocotyl elongation assay, wild-type Arabidopsis co-treated with KAR2; type: in vivo, Arabidopsis thaliana; settings: 0.3 µM KAR2

O=C(N1CCc2ccccc21)n1ccnn1 [KK094]
Concentration inhibiting the recovery of seed germination by KAR2 [1]: 100 µM | Concentration at which KAR2-suppressed hypocotyl length is restored [2]: 0.3 µM
